Laboratory results reported in ChEMBL document CHEMBL2062371, “Synthesis of benzamide derivatives and their evaluation as antiprion agents” (Bioorg Med Chem, 2012).
The source made the active and inactive calls.

Experiments:
[1] = Antiprion activity in mouse SMB cells assessed as reduction in PrPSc level after 3 days by dot blot assay relative to control; format: cell-based; settings: 72 h
[2] = tested on: SMB; test: Antiprion activity in mouse SMB cells assessed as reduction in PrPSc level at 20 uM after 3 days by dot blot assay relative to control; format: cell-based; set-up: scale not given: the % may be the effect or the level left
In short: (§1)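 Compound was added at a final 20.0 or 2.0 µM, then incubated 3 days (ScN2a at 37 °C, SMB at 35 °C). Lysates were dot-blotted to PVDF, treated with proteinase K (25 µg/ml, 90 min, 37 °C) and denatured with guanidinium thiocyanate. PrPres was probed with rabbit 1023 antiserum and detected by ECL. Signal is relative to untreated control (100%), from three independent experiments.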

[3] = Inhibition of mouse recombinant alexa fluor 488-labeled PrPC expressed in Escherichia coli BL21(DE3) RIL assessed as inhibition of association with PrPSc measured for 10 secs by SIFT-based confocal microscopy
In short: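 SIFT assay: Alexa-488-labelled mouse rPrP and Alexa-647-labelled L42 antibody (each about 2–6 nM) were mixed with diluted human PrPSc and compound in 20 mM potassium phosphate pH 6 with 0.1% Nonidet P40. Dilution series 0.1–100 µM. Read by dual-colour confocal FIDA as 2D intensity histograms, with cut-offs set from controls. EC50 is half-maximal inhibition of rPrP binding to PrPSc.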

[4] = tested on: ScN2a; test: Antiprion activity in mouse ScN2a cells assessed as reduction in PrPSc level at 20 uM after 3 days by dot blot assay relative to control; format: cell-based; set-up: scale not given: the % may be the effect or the level left; in short: as §1
[5] = tested on: ScN2a; test: Antiprion activity in mouse ScN2a cells assessed as reduction in PrPSc level at 2 uM after 3 days by dot blot assay relative to control; format: cell-based; set-up: scale not given: the % may be the effect or the level left; in short: as §1
[6] = Antiprion activity in mouse ScN2a cells assessed as reduction in PrPSc level after 3 days by dot blot assay relative to control; format: cell-based; settings: 72 h
[7] = tested on: SMB; test: Antiprion activity in mouse SMB cells assessed as reduction in PrPSc level at 2 uM after 3 days by dot blot assay relative to control; format: cell-based; set-up: scale not given: the % may be the effect or the level left; in short: as §1
[8] = tested on: ScN2a; test: Antiprion activity in mouse ScN2a cells assessed as inhibition of PrPSc formation at 17 uM after 3 days by dot blot assay relative to control; format: cell-based

## CCCCNC(=O)c1cc(NC(=O)CN2CCCCC2)ccc1Oc1ccc(OCCCC)cc1
[1]
  EC50: 24.3 µM
[2]
  Activity: 52%
[3]; read-out: EC50
  EC50: 50 µM
[4]
  Activity: 21%
[5]
  Activity: 61%
[6]
  EC50: 3.73 µM
[7]
  Activity: 76%

## CCCCNC(=O)c1cc(NC(=O)CN2CCCC2)ccc1Oc1ccccc1C(F)(F)F
[1]
  EC50: 16.5 µM
[2]
  Activity: 54%
[3]; read-out: EC50
  EC50: 25 µM
[4]
  Activity: 15%
[5]
  Activity: 16%
[6]
  EC50: 1.42 µM
[7]
  Activity: 61%

## CCCCNC(=O)c1cc(NC(=O)CN2CCCC2)ccc1Oc1ccc(OC)cc1
[1]
  EC50: 866 µM
[2]
  Activity: 75%
[3]; read-out: EC50
  EC50: 198 µM
[4]
  Activity: 31%
[5]
  Activity: 36%
[6]
  EC50: 2.92 µM
[7]
  Activity: 74%

## CCCCNC(=O)c1cc(NC(=O)CN2CCCCC2)ccc1Oc1ccc(C)cc1
[1]
  EC50: > 1000 µM
[2]
  Activity: 86%
[3]; read-out: EC50
  EC50: 40 µM
[4]
  Activity: 26%
[5]
  Activity: 36%
[6]
  EC50: 2.57 µM
[7]
  Activity: 86%

## CCCCNC(=O)c1cc(NC(=O)CN2CCCC2)ccc1Oc1ccc(C(F)(F)F)cc1
[1]
  EC50: 5.81 µM
[2]
  Activity: 41%
[3]; read-out: EC50
  EC50: 40 µM
[4]
  Activity: 12%
[5]
  Activity: 26%
[6]
  EC50: 1.61 µM
[7]
  Activity: 50%

## CCCCNC(=O)c1cc(NC(=O)CN2CCCCC2)ccc1Oc1ccc(Cl)cc1
[1]
  EC50: 15 µM
[2]
  Activity: 49%
[3]; read-out: EC50
  EC50: 20 µM
[4]
  Activity: 21%
[5]
  Activity: 35%
[6]
  EC50: 2.25 µM
[7]
  Activity: 68%

## CCCCNC(=O)c1cc(NC(=O)CN2CCCCC2)ccc1Oc1ccc(C(C)C)cc1
[1]
  EC50: 13.8 µM
[2]
  Activity: 46%
[3]; read-out: EC50
  EC50: 15 µM
[4]
  Activity: 13%
[5]
  Activity: 43%
[6]
  EC50: 2.22 µM
[7]
  Activity: 72%

## CCCCNC(=O)c1cc(NC(=O)CN2CCCC2)ccc1Oc1ccccc1
[1]
  EC50: > 1000 µM
[2]
  Activity: 82%
[3]; read-out: EC50
  EC50: 200 µM
[4]
  Activity: 41%
[5]
  Activity: 48%
[6]
  EC50: 5.52 µM
[7]
  Activity: 92%

## CCCCNC(=O)c1cc(NC(=O)CN2CCCCC2)ccc1Oc1ccccc1
[1]
  EC50: 501 µM
[2]
  Activity: 75%
[3]; read-out: EC50
  EC50: 200 µM
[4]
  Activity: 30%
[5]
  Activity: 50%
[6]
  EC50: 3.86 µM
[7]
  Activity: 65%

## CCCCNC(=O)c1cc(NC(=O)CN2CCCCC2)ccc1Oc1ccccc1C(F)(F)F
[1]
  EC50: 30.6 µM
[2]
  Activity: 55%
[3]; read-out: EC50
  EC50: 70 µM
[4]
  Activity: 12%
[5]
  Activity: 39%
[6]
  EC50: 2.04 µM
[7]
  Activity: 75%

## CCCCNC(=O)c1cc(NC(=O)CN2CCCC2)ccc1OC(C)C
[1]
  EC50: 10.8 µM
[2]
  Activity: 48%
[3]
  EC50: Not Active
[4]
  Activity: 24%
[5]
  Activity: 42%
[6]
  EC50: 2.76 µM
[7]
  Activity: 59%

## CCCCNC(=O)c1cc(NC(=O)CN2CCCC2)ccc1Oc1ccc(C(C)C)cc1
[1]
  EC50: 16.3 µM
[2]
  Activity: 48%
[3]; read-out: EC50
  EC50: 18 µM
[4]
  Activity: 20%
[5]
  Activity: 32%
[6]
  EC50: 2.08 µM
[7]
  Activity: 73%

## CCCCNC(=O)c1cc(NC(=O)CN2CCCC2)ccc1Oc1ccc(F)cc1
[1]
  EC50: > 1000 µM
[2]
  Activity: 92%
[3]; read-out: EC50
  EC50: 200 µM
[4]
  Activity: 39%
[5]
  Activity: 45%
[6]
  EC50: 4.7 µM
[7]
  Activity: 57%

## CCCCNC(=O)c1cc(NC(=O)CN2CCCCC2)ccc1Oc1ccc(F)cc1
[1]
  EC50: > 1000 µM
[2]
  Activity: 81%
[3]; read-out: EC50
  EC50: 70 µM
[4]
  Activity: 32%
[5]
  Activity: 35%
[6]
  EC50: 2.93 µM
[7]
  Activity: 61%

## CCCCNC(=O)c1cc(NC(=O)CN2CCCCC2)ccc1Oc1ccc(OC)cc1
[1]
  EC50: > 1000 µM
[2]
  Activity: 82%
[3]; read-out: EC50
  EC50: 150 µM
[4]
  Activity: 28%
[5]
  Activity: 49%
[6]
  EC50: 3.56 µM
[7]
  Activity: 83%

## CCCCCCCC/C=C\CCCCCCCOCC(C[N+](C)(C)CCNC(=O)C(CCCNCCCN)NCCCN)OCCCCCCC/C=C\CCCCCCCC (stereo not drawn)
[8]
  inhibition: Active

## C#CCOc1ccc(NC(=O)CN2CCCCC2)cc1C(=O)NCCCC
[1]
  EC50: 97.2 µM
[2]
  Activity: 66%
[3]
  EC50: Not Active
[4]
  Activity: 37%
[5]
  Activity: 76%
[6]
  EC50: 9.28 µM
[7]
  Activity: 70%

## CCCCNC(=O)c1cc(NC(=O)CN2CCCC2)ccc1Oc1ccc(C)cc1
[1]
  EC50: 18.9 µM
[2]
  Activity: 55%
[3]; read-out: EC50
  EC50: 70 µM
[4]
  Activity: 13%
[5]
  Activity: 32%
[6]
  EC50: 1.83 µM
[7]
  Activity: 61%

## CCCCNC(=O)c1cc(NC(=O)CN2CCCC2)ccc1Oc1ccc(OCCCC)cc1
[1]
  EC50: 53.6 µM
[2]
  Activity: 58%
[3]; read-out: EC50
  EC50: 30 µM
[4]
  Activity: 19%
[5]
  Activity: 52%
[6]
  EC50: 2.98 µM
[7]
  Activity: 82%

## CCCCNC(=O)c1cc(NC(=O)CN2CCCCC2)ccc1OC(C)C
[1]
  EC50: 161 µM
[2]
  Activity: 72%
[3]
  EC50: Not Active
[4]
  Activity: 29%
[5]
  Activity: 78%
[6]
  EC50: 6.86 µM
[7]
  Activity: 58%

## CCCCNC(=O)c1cc(NC(=O)CN2CCCC2)ccc1Oc1ccc(Cl)cc1
[1]
  EC50: 12.3 µM
[2]
  Activity: 46%
[3]; read-out: EC50
  EC50: 55 µM
[4]
  Activity: 16%
[5]
  Activity: 25%
[6]
  EC50: 1.7 µM
[7]
  Activity: 68%

## CCCCNC(=O)c1cc(NC(=O)CN2CCCC2)ccc1OC12CC3CC(CC(C3)C1)C2
[1]
  EC50: 12.4 µM
[2]
  Activity: 42%
[3]; read-out: EC50
  EC50: 80 µM
[4]
  Activity: 16%
[5]
  Activity: 34%
[6]
  EC50: 2 µM
[7]
  Activity: 77%

## CCCCNC(=O)c1cc(NC(=O)CN2CCCC2)ccc1OC1CCCCC1
[1]
  EC50: 7.81 µM
[2]
  Activity: 38%
[3]; read-out: EC50
  EC50: 200 µM
[4]
  Activity: 32%
[5]
  Activity: 38%
[6]
  EC50: 3.14 µM
[7]
  Activity: 67%

## CCCCNC(=O)c1cc(NC(=O)CN2CCCCC2)ccc1OC12CC3CC(CC(C3)C1)C2
[1]
  EC50: 5.22 µM
[2]
  Activity: 36%
[3]; read-out: EC50
  EC50: 50 µM
[4]
  Activity: 12%
[5]
  Activity: 27%
[6]
  EC50: 1.65 µM
[7]
  Activity: 54%

## CCCCNC(=O)c1cc(NC(=O)CN2CCCCC2)ccc1Oc1ccc(C(F)(F)F)cc1
[1]
  EC50: 30 µM
[2]
  Activity: 53%
[3]; read-out: EC50
  EC50: 70 µM
[4]
  Activity: 17%
[5]
  Activity: 35%
[6]
  EC50: 2.08 µM
[7]
  Activity: 80%

## CCCCNC(=O)c1cc(NC(=O)CN2CCCCC2)ccc1OC1CCCCC1
[1]
  EC50: 108 µM
[2]
  Activity: 65%
[3]; read-out: EC50
  EC50: 80 µM
[4]
  Activity: 22%
[5]
  Activity: 37%
[6]
  EC50: 2.39 µM
[7]
  Activity: 76%

## C#CCOc1ccc(NC(=O)CN2CCCC2)cc1C(=O)NCCCC
[1]
  EC50: 99.2 µM
[2]
  Activity: 65%
[3]
  EC50: Not Active
[4]
  Activity: 32%
[5]
  Activity: 43%
[6]
  EC50: 3.52 µM
[7]
  Activity: 74%
